Assay results published in ChEMBL document CHEMBL4376814, “Novel cyclin-dependent kinase 9 (CDK9) inhibitor with suppression of cancer stemness activity against non-small-cell lung cancer” (Eur J Med Chem, 2019).
Calls of active or inactive are those of the source. The calls are words filed in the database; no cut-off is given here.

What was measured:
[1] = tested on: A549; assay: Induction of apoptosis in human A549 cells assessed as early apoptotic cells at 0.5 uM after 48 hrs by AnnexinV-FITC/PI staining-based flow cytometric analysis (reference value: 2.91%); type: functional
[2] = tested on: NCI-H1299; assay: Induction of apoptosis in human H1299 cells assessed as necrotic cells at 0.25 uM after 48 hrs by AnnexinV-FITC/PI staining-based flow cytometric analysis (reference value: 0.9%); type: functional
[3] = tested on: NCI-H1299; assay: Induction of apoptosis in human H1299 cells assessed as increase in cleaved caspase 3 expression at 0.25 to 1 uM after 24 hrs by Western blot analysis; type: functional, cell-based
Method in brief: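 A549 or H1299 cells exposed to the indicated concentrations for 24 h. Protein extracts then immunoblotted for apoptosis-pathway proteins (Bcl2, Bim, cleaved caspase 3).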

[4] = biological target: Serine/threonine-protein kinase 26 (Homo sapiens) (UniProt Q9P289); assay: Inhibition of recombinant human MST4 (4 to 304 residues) at 1 uM using RLGRDKYKTLRQIRQ as substrate measured after 40 mins in presence of [gamma33P]ATP by scintillation counting method relative to control
Sequence of Serine/threonine-protein kinase 26 (Homo sapiens) (Q9P289 2-416 limits assumed): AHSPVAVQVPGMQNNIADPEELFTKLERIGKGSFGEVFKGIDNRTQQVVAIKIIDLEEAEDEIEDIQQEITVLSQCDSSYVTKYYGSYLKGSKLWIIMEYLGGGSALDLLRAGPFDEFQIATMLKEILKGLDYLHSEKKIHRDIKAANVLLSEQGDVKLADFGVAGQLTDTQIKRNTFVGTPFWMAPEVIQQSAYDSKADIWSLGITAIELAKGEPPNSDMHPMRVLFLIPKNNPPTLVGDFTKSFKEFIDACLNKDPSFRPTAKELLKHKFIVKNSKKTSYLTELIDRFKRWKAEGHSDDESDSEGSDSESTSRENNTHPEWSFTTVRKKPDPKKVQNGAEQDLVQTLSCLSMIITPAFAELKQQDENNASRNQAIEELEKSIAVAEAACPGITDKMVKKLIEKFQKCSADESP

[5] = biological target: Calcium/calmodulin-dependent protein kinase kinase 1 (Homo sapiens) (UniProt Q8N5S9); assay: Inhibition of recombinant full-length human CaMKK1 at 1 uM using calmodulin as substrate measured after 40 mins in presence of [gamma33P]ATP by scintillation counting method relative to control
[6] = biological target: Serine/threonine-protein kinase Nek11 (Homo sapiens) (UniProt Q8NG66); assay: Inhibition of recombinant full-length human NEK11 at 1 uM using myelin basic protein as substrate measured after 40 mins in presence of [gamma33P]ATP by scintillation counting method relative to control
Sequence of Serine/threonine-protein kinase Nek11 (Homo sapiens) (Q8NG66 whole entry): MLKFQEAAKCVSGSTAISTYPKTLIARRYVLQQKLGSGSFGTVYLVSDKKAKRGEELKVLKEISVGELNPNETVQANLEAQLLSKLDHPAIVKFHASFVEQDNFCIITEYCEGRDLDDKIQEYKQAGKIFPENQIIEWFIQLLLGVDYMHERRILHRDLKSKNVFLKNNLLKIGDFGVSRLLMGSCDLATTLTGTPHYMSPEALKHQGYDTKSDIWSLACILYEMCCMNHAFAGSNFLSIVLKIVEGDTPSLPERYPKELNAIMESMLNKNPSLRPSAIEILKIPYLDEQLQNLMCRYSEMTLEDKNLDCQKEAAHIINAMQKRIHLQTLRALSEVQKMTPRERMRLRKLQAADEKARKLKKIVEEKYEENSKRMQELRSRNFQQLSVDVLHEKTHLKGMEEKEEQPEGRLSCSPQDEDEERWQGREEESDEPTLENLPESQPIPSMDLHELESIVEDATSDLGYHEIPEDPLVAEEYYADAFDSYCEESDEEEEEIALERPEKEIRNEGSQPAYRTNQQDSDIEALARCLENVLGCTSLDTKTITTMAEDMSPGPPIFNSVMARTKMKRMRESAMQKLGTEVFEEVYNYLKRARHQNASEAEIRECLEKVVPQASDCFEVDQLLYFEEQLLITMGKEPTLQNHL

[7] = tested on: Platelet-derived growth factor receptor alpha (Homo sapiens), P16234 [V561D]; assay: Inhibition of recombinant human PDGFRalpha (550 to end residues) V561D mutant at 1 uM using GGMEDIYFEFMGGKKK as substrate measured after 40 mins in presence of [gamma33P]ATP by scintillation counting method relative to control
[8] = biological target: [Pyruvate dehydrogenase (acetyl-transferring)] kinase isozyme 4, mitochondrial (Homo sapiens) (UniProt Q16654); assay: Inhibition of recombinant full-length human PDHK4 at 1 uM using KKKYHGHSMSDPGVSYRT as substrate measured after 40 mins in presence of [gamma33P]ATP by scintillation counting method relative to control
[9] = tested on: RAC-beta serine/threonine-protein kinase (Homo sapiens), P31751 [S474D]; assay: Inhibition of recombinant human pkb-beta S474D mutant (120 to end residues) at 1 uM using GRPRTSSFAEGKK as substrate measured after 40 mins in presence of [gamma33P]ATP by scintillation counting method relative to control
Sequence of RAC-beta serine/threonine-protein kinase (Homo sapiens), P31751 [S474D] (P31751 whole entry S474D): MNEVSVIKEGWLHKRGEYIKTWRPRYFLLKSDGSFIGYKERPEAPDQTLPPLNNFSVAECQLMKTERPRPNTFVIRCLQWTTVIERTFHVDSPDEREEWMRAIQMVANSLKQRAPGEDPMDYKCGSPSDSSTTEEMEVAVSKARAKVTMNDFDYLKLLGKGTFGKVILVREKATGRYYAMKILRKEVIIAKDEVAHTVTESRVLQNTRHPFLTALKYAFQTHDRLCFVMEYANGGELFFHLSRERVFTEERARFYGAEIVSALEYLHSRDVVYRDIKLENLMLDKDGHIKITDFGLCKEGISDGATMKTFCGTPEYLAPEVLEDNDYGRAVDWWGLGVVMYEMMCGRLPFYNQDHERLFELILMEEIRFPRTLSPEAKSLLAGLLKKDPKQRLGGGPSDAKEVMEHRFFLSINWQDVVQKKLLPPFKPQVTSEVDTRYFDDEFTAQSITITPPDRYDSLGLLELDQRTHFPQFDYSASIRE

[10] = tested on: RAC-gamma serine/threonine-protein kinase (Homo sapiens), Q9Y243 [S472D]; assay: Inhibition of recombinant human pkb-gamma S472D mutant (117 to end residues) S472D mutant at 1 uM using GRPRTSSFAEGKK as substrate measured after 40 mins in presence of [gamma33P]ATP by scintillation counting method relative to control
[11] = biological target: Dual specificity tyrosine-phosphorylation-regulated kinase 1B (Homo sapiens) (UniProt Q9Y463); assay: Inhibition of recombinant full-length human DYRK1B at 1 uM using RRRFRPASPLRGPPK as substrate measured after 40 mins in presence of [gamma33P]ATP by scintillation counting method relative to control
Sequence of Dual specificity tyrosine-phosphorylation-regulated kinase 1B (Homo sapiens) (Q9Y463 whole entry, looked up, the tested form may be a part): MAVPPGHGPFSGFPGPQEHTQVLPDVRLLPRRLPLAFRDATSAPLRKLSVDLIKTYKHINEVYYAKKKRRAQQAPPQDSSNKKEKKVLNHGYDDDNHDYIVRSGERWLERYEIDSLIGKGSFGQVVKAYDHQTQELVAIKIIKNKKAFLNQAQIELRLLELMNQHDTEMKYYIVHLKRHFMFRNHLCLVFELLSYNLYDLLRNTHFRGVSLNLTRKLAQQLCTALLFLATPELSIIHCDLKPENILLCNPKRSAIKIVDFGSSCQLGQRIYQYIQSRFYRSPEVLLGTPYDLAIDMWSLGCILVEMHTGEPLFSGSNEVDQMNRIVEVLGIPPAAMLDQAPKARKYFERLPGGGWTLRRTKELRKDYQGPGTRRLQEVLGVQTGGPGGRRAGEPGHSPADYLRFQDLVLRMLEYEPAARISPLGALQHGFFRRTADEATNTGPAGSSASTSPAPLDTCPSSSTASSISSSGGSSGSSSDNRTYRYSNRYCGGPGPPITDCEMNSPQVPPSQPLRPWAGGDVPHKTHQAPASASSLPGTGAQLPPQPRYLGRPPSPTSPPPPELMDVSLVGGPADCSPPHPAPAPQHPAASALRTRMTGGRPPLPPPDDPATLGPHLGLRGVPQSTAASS

[12] = biological target: Ephrin type-A receptor 8 (Homo sapiens) (UniProt P29322); assay: Inhibition of recombinant human EphA8 (615 to 911 residues) at 1 uM using KTFCGTPEYLAPEVRREPRILSEEEQEMFRDFDYIADWC as substrate measured after 40 mins in presence of [gamma33P]ATP by scintillation counting method relative to control
[13] = biological target: Receptor tyrosine-protein kinase erbB-4 (Homo sapiens) (UniProt Q15303); assay: Inhibition of recombinant human ErbB4 (706 to 991 residues) at 1 uM using poly(Glu, Tyr) 4:1 as substrate measured after 40 mins in presence of [gamma33P]ATP by scintillation counting method relative to control
[14] = biological target: Tyrosine-protein kinase Fes/Fps (Homo sapiens) (UniProt P07332); assay: Inhibition of recombinant human FES (2 to end residues) at 1 uM using poly(Glu, Tyr) 4:1 as substrate measured after 40 mins in presence of [gamma33P]ATP by scintillation counting method relative to control
Sequence of Tyrosine-protein kinase Fes/Fps (Homo sapiens) (P07332 whole entry, the tested form may be a part): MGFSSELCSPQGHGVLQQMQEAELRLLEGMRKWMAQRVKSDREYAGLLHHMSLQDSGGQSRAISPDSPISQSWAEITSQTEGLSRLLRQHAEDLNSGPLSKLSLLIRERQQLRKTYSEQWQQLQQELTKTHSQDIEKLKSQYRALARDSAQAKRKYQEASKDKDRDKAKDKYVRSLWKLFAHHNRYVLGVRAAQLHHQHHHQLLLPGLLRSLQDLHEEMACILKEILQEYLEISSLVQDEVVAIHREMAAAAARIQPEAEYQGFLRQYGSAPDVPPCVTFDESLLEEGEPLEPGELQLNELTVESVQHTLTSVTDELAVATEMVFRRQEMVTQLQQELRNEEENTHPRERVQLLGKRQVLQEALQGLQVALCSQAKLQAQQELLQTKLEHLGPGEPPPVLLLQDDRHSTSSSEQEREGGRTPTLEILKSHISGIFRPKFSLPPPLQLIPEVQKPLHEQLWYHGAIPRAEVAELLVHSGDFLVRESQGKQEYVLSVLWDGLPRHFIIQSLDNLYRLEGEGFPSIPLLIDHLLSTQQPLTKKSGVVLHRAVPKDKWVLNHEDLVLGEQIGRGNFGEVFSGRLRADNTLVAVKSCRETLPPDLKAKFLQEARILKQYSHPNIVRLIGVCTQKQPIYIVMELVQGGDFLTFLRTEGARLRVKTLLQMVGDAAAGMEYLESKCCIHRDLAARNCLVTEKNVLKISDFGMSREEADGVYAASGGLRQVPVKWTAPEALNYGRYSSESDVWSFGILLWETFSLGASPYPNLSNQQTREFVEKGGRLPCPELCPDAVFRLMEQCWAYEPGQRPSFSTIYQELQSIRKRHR

[15] = tested on: Fibroblast growth factor receptor 2 (Homo sapiens), P21802 [N549H]; assay: Inhibition of recombinant human FGFR2 N549H mutant (456 to 770 residues) at 1 uM using GGEEEEYFELVKKKK as substrate measured after 40 mins in presence of [gamma33P]ATP by scintillation counting method relative to control
[16] = tested on: Proto-oncogene tyrosine-protein kinase receptor Ret (Homo sapiens), P07949 [V804M]; assay: Inhibition of human Ret V804M mutant (658 to end residues) at 1 uM using KKKVSRSGLYRSPSMPENLNRPR as substrate measured after 40 mins in presence of [gamma33P]ATP by scintillation counting method relative to control
Sequence of Proto-oncogene tyrosine-protein kinase receptor Ret (Homo sapiens), P07949 [V804M] (P07949 whole entry V804M): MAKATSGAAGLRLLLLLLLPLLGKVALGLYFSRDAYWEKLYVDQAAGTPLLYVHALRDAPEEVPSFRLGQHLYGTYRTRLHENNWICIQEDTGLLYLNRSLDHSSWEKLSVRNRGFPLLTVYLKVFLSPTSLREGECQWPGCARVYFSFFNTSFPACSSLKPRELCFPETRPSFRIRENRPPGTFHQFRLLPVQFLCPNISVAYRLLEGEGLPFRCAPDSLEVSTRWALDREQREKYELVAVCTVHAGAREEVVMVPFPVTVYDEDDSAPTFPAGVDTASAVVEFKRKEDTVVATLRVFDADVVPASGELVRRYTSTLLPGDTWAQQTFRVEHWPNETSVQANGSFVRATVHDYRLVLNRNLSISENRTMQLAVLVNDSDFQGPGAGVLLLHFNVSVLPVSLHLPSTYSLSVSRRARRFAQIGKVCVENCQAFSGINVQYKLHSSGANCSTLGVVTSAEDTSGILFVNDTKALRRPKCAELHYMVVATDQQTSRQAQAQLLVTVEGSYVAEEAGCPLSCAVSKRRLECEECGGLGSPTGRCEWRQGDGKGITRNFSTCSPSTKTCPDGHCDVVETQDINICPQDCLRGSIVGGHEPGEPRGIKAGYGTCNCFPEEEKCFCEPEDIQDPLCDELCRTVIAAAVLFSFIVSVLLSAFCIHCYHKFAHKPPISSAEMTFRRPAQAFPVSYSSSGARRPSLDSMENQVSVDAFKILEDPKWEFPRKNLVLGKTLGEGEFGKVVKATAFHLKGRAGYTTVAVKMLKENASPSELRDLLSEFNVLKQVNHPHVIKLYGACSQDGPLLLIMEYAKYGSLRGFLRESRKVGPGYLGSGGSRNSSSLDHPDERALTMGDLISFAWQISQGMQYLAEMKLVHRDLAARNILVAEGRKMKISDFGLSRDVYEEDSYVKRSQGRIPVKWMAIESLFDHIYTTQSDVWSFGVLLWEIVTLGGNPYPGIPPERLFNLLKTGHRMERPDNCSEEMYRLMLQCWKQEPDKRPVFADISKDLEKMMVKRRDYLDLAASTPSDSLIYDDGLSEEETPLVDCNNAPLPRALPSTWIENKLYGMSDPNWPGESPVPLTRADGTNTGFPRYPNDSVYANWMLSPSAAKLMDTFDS
Method in brief: (§1)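 Percent inhibition of kinase activity at a single compound concentration, measured by the outsourced Eurofins KinaseProfiler panel. Values are the mean of two independent experiments.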

[17] = biological target: Mitogen-activated protein kinase 12 (Homo sapiens) (UniProt P53778); assay: Inhibition of recombinant full-length human SAPK3 at 1 uM using myelin basic protein as substrate measured after 40 mins in presence of [gamma33P]ATP by scintillation counting method relative to control
Sequence of Mitogen-activated protein kinase 12 (Homo sapiens) (P53778 whole entry): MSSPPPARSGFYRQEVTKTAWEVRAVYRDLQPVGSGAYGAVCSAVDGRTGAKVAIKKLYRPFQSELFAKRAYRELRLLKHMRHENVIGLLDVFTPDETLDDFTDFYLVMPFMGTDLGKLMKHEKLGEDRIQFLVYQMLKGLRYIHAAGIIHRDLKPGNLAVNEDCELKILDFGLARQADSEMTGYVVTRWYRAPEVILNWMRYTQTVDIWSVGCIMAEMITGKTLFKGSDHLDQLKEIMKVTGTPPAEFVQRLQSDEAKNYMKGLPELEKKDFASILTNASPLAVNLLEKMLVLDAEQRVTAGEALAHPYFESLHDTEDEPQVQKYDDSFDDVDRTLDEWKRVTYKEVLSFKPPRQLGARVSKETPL

[18] = biological target: Macrophage colony-stimulating factor 1 receptor (Homo sapiens) (UniProt P07333); assay: Inhibition of recombinant human Fms (538 to end residues) at 1 uM using KKKSPGEYVNIEFG as substrate measured after 40 mins in presence of [gamma33P]ATP by scintillation counting method relative to control
[19] = biological target: Tyrosine-protein kinase HCK (Homo sapiens) (UniProt P08631); assay: Inhibition of recombinant human HCK (230 to 497 residues) at 1 uM using Cdc2 peptide as substrate measured after 40 mins in presence of [gamma33P]ATP by scintillation counting method relative to control
Sequence of Tyrosine-protein kinase HCK (Homo sapiens) (P08631 2-526 limits assumed): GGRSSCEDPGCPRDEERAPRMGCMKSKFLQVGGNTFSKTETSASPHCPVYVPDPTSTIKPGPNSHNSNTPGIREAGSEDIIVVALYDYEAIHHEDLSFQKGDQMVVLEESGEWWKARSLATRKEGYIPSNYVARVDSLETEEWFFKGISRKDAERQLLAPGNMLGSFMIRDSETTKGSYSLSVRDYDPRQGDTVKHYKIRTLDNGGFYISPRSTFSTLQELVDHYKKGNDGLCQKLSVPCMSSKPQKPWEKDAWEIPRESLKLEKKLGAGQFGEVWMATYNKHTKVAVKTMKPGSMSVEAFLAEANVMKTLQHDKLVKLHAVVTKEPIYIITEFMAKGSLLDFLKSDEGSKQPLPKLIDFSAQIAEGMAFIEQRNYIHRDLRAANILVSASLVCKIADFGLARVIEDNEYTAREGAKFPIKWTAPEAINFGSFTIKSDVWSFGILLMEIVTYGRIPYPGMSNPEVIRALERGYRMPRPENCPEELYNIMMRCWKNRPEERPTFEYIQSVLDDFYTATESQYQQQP

[20] = biological target: Tyrosine-protein kinase HCK (Homo sapiens) (UniProt P08631); assay: Inhibition of recombinant human activated HCK (230 to 497 residues) at 1 uM using GGMEDIYFEFMGGKKK as substrate measured after 40 mins in presence of [gamma33P]ATP by scintillation counting method relative to control
[21] = biological target: Serine/threonine-protein kinase SIK1 (Homo sapiens) (UniProt P57059); assay: Inhibition of human SIK (1 to 281 residues) at 1 uM using AMARAASAAALARRR as substrate measured after 40 mins in presence of [gamma33P]ATP by scintillation counting method relative to control; method in brief: as §1
[22] = biological target: Serine/threonine-protein kinase WNK1 (Homo sapiens) (UniProt Q9H4A3); assay: Inhibition of recombinant human WNK1 (1 to 491 residues) at 1 uM using MBP as substrate measured after 120 mins in presence of [gamma33P]ATP by scintillation counting method relative to control

**Q.** Which results are given for CN(C)C(=O)c1cc2cnc(Nc3ccc(NC(=O)CCCCCCCN=C=S)cc3)nc2n1C1CCCC1?
**A.** Activity [1]: 1.26%; Activity [2]: 0.669%; Activity [3]: Active; inhibition [4]: 6%; inhibition [5]: 88%; inhibition [6]: 20%; inhibition [7]: 90%; inhibition [8]: -3%; inhibition [9]: 23%; inhibition [10]: 10%; inhibition [11]: 0%; inhibition [12]: 2%; inhibition [13]: 24%; inhibition [14]: 7%; inhibition [15]: 76%; inhibition [16]: 58%; inhibition [17]: 4%; inhibition [18]: 68%; inhibition [19]: 9%; inhibition [20]: 5%; inhibition [21]: 51%; inhibition [22]: 6%
